What was measured:
Format in all cases: functional
[1] = test system: Mus musculus; assay: Number of survivors on 60th day at dose 20 mg/kg/day in 10 mice implanted with P388 leukemia cell line; 0/10
[2] = test system: Mus musculus; assay: Number of survivors on 60th day at dose 40 mg/kg/day in 10 mice implanted with P388 leukemia cell line; 0/10
[3] = test system: Mus musculus; assay: Number of survivors on 30th day at dose 50 mg/kg/day in 10 mice implanted with P388 leukemia cell line; 0/10
[4] = test system: Mus musculus; assay: Number of survivors on 60th day at dose 50 mg/kg/day in 10 mice implanted with P388 leukemia cell line; 0/10
[5] = test system: Mus musculus; assay: Percent increase in life span at dose 50 mg/kg/day in 10 mice implanted with P388 leukemia cell line
Method in brief: (§1)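 Female DBA2 mice inoculated iv on day 0 with 10^4 P388 cells; single iv treatment on day 1 with drug as sulfate salt in physiological saline. Survival followed; %ILS from all deaths and survivors as (T/C × 100) − 100, maximal MST 30 days; survivors counted on days 30 and 60. Most experiments confirmed three times.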

[6] = test system: Mus musculus; assay: Number of survivors on 30th day at dose 10 mg/kg/day in 10 mice implanted with P388 leukemia cell line; 0/10
[7] = test system: Mus musculus; assay: Number of survivors on 30th day at dose 40 mg/kg/day in 10 mice implanted with P388 leukemia cell line; 0/10
[8] = test system: Mus musculus; assay: Number of survivors on 60th day at dose 10 mg/kg/day in 10 mice implanted with P388 leukemia cell line; 0/10
[9] = test system: Mus musculus; assay: Percent increase in life span at dose 40 mg/kg/day in 10 mice implanted with P388 leukemia cell line; method in brief: as §1
[10] = test system: Mus musculus; assay: Percent increase in life span at dose 20 mg/kg/day in 10 mice implanted with P388 leukemia cell line; method in brief: as §1
[11] = test system: Mus musculus; assay: Number of survivors on 30th day at dose 20 mg/kg/day in 10 mice implanted with P388 leukemia cell line; 0/10
[12] = test system: Mus musculus; assay: Percent increase in life span of DBA2 mice after inoculation with L1210 leukemia intravenously at a dose of 55 mg/kg per day; conditions: route intravenous
Method in brief: (§2)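 Female DBA2 mice inoculated iv on day 0 with 10^4 L1210 cells; drugs given iv as sulfate salts in physiological saline, mostly once on day 1. %ILS from all deaths and survivors as (T/C × 100) − 100; survivors scored on days 30 and 60.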

[13] = test system: Mus musculus; assay: Number of survivors on 30th day at dose 70 mg/kg/day in 10 mice implanted with P388 leukemia cell line
[14] = test system: Mus musculus; assay: Number of survivors on 30th day at dose 30 mg/kg/day in 10 mice implanted with P388 leukemia cell line
[15] = test system: Mus musculus; assay: Number of survivors on 60th day at dose 50 mg/kg/day in 10 mice implanted with P388 leukemia cell line
[16] = test system: Mus musculus; assay: Number of survivors on 60th day at dose 30 mg/kg/day in 10 mice implanted with P388 leukemia cell line
[17] = test system: Mus musculus; assay: Number of survivors on 60th day at dose 70 mg/kg/day in 10 mice implanted with P388 leukemia cell line; method in brief: as §1
[18] = test system: Mus musculus; assay: Number of survivors of DBA2 mice on 30th day after inoculation with L1210 leukemia cell line intravenously at a dose of 50 mg/kg/day; 0/10; conditions: route intravenous
[19] = test system: Mus musculus; assay: Number of survivors on 60th day at dose 40 mg/kg/day in 10 mice implanted with P388 leukemia cell line
[20] = test system: Mus musculus; assay: Number of survivors on 30th day at dose 55 mg/kg/day in 10 mice implanted with P388 leukemia cell line
[21] = test system: Mus musculus; assay: Number of survivors on 60th day at dose 55 mg/kg/day in 10 mice implanted with P388 leukemia cell line
[22] = test system: Mus musculus; assay: Number of survivors on 30th day at dose 60 mg/kg/day in 10 mice implanted with P388 leukemia cell line
[23] = test system: Mus musculus; assay: Number of survivors on 60th day at dose 60 mg/kg/day in 10 mice implanted with P388 leukemia cell line; method in brief: as §1
[24] = test system: Mus musculus; assay: Percent increase in life span of DBA2 mice after inoculation with L1210 leukemia intravenously at a dose of 50 mg/kg per day; conditions: route intravenous; method in brief: as §2
[25] = test system: Mus musculus; assay: Percent increase in life span at dose 70 mg/kg/day in 10 mice implanted with P388 leukemia cell line; method in brief: as §1
[26] = test system: Mus musculus; assay: Percent increase in life span at dose 30 mg/kg/day in 10 mice implanted with P388 leukemia cell line; method in brief: as §1
[27] = test system: Mus musculus; assay: Number of survivors of DBA2 mice on 60th day after inoculation with L1210 leukemia cell line intravenously at a dose of 50 mg/kg/day; 0/10; conditions: route intravenous
[28] = test system: Mus musculus; assay: Number of survivors on 30th day at dose 40 mg/kg/day in 10 mice implanted with P388 leukemia cell line
[29] = test system: Mus musculus; assay: Percent increase in life span at dose 60 mg/kg/day in 10 mice implanted with P388 leukemia cell line; method in brief: as §1
[30] = test system: Mus musculus; assay: Number of survivors of DBA2 mice on 60th day after inoculation with L1210 leukemia cell line intravenously at a dose of 55 mg/kg/day; 0/10; conditions: route intravenous
[31] = test system: Mus musculus; assay: Number of survivors on 30th day at dose 50 mg/kg/day in 10 mice implanted with P388 leukemia cell line
[32] = test system: Mus musculus; assay: Percent increase in life span at dose 55 mg/kg/day in 10 mice implanted with P388 leukemia cell line; method in brief: as §1
[33] = test system: Mus musculus; assay: Number of survivors of DBA2 mice on 30th day after inoculation with L1210 leukemia cell line intravenously at a dose of 55 mg/kg/day; 0/10; conditions: route intravenous

CCOC(=O)[C@H](CCC(=O)O)NC(=O)[C@@]1(O)[C@H](O)[C@]2(CC)C=CCN3CC[C@@]4(c5cc([C@@]6(C(=O)OC)C[C@H]7C[N@](CCc8c6[nH]c6ccccc86)C[C@](O)(CC)C7)c(OC)cc5N(C)[C@@]14C)[C@@H]32
Survivors [1]: 0 | Survivors [2]: 0 | Survivors [3]: 0 | Survivors [4]: 0 | ILS at 50 mg/kg/day [5]: 2.8% | Survivors [6]: 0 | Survivors [7]: 0 | Survivors [8]: 0 | ILS at 40 mg/kg/day [9]: 34.5% | ILS at 20 mg/kg/day [10]: 10% | Survivors [11]: 0

CC[C@]1(O)C[C@@H]2C[N@](CCc3c([nH]c4ccccc34)[C@@](C(=O)OC)(c3cc4c(cc3OC)N(C)[C@@]3(C)[C@@](O)(C(=O)N[C@@H](Cc5c[nH]c6ccccc56)C(=O)OC)[C@H](O)[C@]5(CC)C=CCN6CC[C@]43[C@@H]65)C2)C1
ILS at 55 mg/kg/day [12]: 60.2% | Survivors [13]: 5 | Survivors [14]: 0 | Survivors [15]: 1 | Survivors [16]: 0 | Survivors [17]: 3 | Survivors [18]: 0 | Survivors [19]: 0 | Survivors [20]: 2 | Survivors [21]: 1 | Survivors [22]: 3 | Survivors [23]: 2 | ILS at 50 mg/kg/day [5]: 110% | ILS at 50 mg/kg/day [24]: 47.4% | ILS at 70 mg/kg/day [25]: 145% | ILS at 30 mg/kg/day [26]: 33.9% | Survivors [27]: 0 | Survivors [28]: 0 | ILS at 60 mg/kg/day [29]: 132% | Survivors [30]: 0 | Survivors [31]: 1 | ILS at 40 mg/kg/day [9]: 42.8% | ILS at 55 mg/kg/day [32]: 85.8% | Survivors [33]: 0

— ChEMBL document CHEMBL1122917, “Vinblastin-23-oyl amino acid derivatives: chemistry, physicochemical data, toxicity, and antitumor activities against P388 and L1210 leukemias” (J Med Chem, 1985)
